Source: ChEMBL document CHEMBL3259534, “Diterpenoids from Croton laui and their cytotoxic and antimicrobial activities” (J Nat Prod, 2014)
Converted amounts (≈) assume the structure as drawn.

Key:
[1] = test system: HL-60; assay: Cytotoxicity against human HL60 cells after 72 hrs by MTT assay; type: functional, cell-based; conditions: HL-60, 72 h
In short: (§1)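 MTT viability assay on HL-60 human premyelocytic leukemia cells and P-388 murine leukemia cells. Adriamycin was included as the positive control.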

[2] = test system: P388; assay: Cytotoxicity against mouse P388 cells after 72 hrs by MTT assay; type: functional, cell-based; conditions: P388, 72 h; in short: as §1
[3] = test system: Staphylococcus aureus; assay: Antimicrobial activity against Staphylococcus aureus ATCC 25923 by microdilution method; type: functional
In short: (§2)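 In vitro antibacterial test by microdilution. Strains were drawn from a panel of Gram-positive and Gram-negative bacteria. Ofloxacin was run as the positive control. The read-out is MIC.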

[4] = test system: Staphylococcus epidermidis; assay: Antimicrobial activity against Staphylococcus epidermidis ATCC 12228 by microdilution method; type: functional; in short: as §2
[5] = test system: Kocuria rhizophila; assay: Antimicrobial activity against Micrococcus luteus ATCC 9341 by microdilution method; type: functional; in short: as §2
[6] = test system: Bacillus subtilis; assay: Antimicrobial activity against Bacillus subtilis CMCC 63501 by microdilution method; type: functional
[7] = test system: Escherichia coli; assay: Antimicrobial activity against Escherichia coli ATCC 25922 by microdilution method; type: functional; in short: as §2
[8] = test system: Shigella flexneri; assay: Antimicrobial activity against Shigella flexneri ATCC 12022 by microdilution method; type: functional; in short: as §2
[9] = test system: Pseudomonas aeruginosa; assay: Antimicrobial activity against Pseudomonas aeruginosa ATCC 14502 by microdilution method; type: functional; in short: as §2
[10] = test system: Candida albicans; assay: Antimicrobial activity against Candida albicans ATCC 1600 by agar dilution method; type: functional
In short: (§3)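 In vitro antifungal test by agar dilution against a panel of yeasts and dermatophytes. Amphotericin B served as the positive control. Activity is reported as MIC.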

[11] = test system: Saccharomyces; assay: Antimicrobial activity against Saccharomyces sake ATCC 26421 by agar dilution method; type: functional; in short: as §3
[12] = test system: Nannizzia gypsea; assay: Antimicrobial activity against Microsporum gypseum ATCC 14683 by agar dilution method; type: functional; in short: as §3
[13] = test system: Trichophyton rubrum; assay: Antimicrobial activity against Trichophyton rubrum ATCC 10218 by agar dilution method; type: functional; in short: as §3

Compound | IC50 [1] [µM] | IC50 [2] [µM] | MIC [3] [µM] | MIC [4] [µM] | MIC [5] [µM] | MIC [6] [µM] | MIC [7] [µM] | MIC [8] [µM] | MIC [9] [µM] | MIC [10] [µM] | MIC [11] [µM] | MIC [12] [µM] | MIC [13] [µM]
C[C@@H]1CC[C@]2(C)[C@H](CC[C@@H](O)[C@]2(C)O)[C@@]1(C)CCc1ccoc1 | ≥ 10 | ≥ 10 | > 150 | > 150 | > 150 | > 150 | > 150 | > 150 | > 150 | > 150 | > 150 | > 150 | > 150
C/C(=C\CO)[C@@H]1C[C@@H]2[C@@]3(C)CCCC(C)(C)[C@@H]3C[C@H](O)[C@@]2(C)O1 | ≥ 10 | ≥ 10 | > 150 | > 150 | > 150 | > 150 | > 150 | > 150 | > 150 | > 150 | > 150 | > 150 | > 150
C[C@@H]1CC[C@]2(C)[C@H](CC[C@@H](O)[C@]2(C)O)[C@@]1(C)C[C@H](O)c1ccoc1 | ≥ 10 | ≥ 10 | > 150 | > 150 | > 150 | > 150 | > 150 | > 150 | > 150 | > 150 | > 150 | > 150 | > 150
COC(=O)C1=CCC[C@@H]2[C@]13CC[C@H](C)[C@@]21C[C@H](c2ccoc2)O[C@H]1O[C@@H]3O | ≥ 10 | ≥ 10 | > 150 | > 150 | > 150 | > 150 | > 150 | > 150 | > 150 | > 150 | > 150 | > 150 | > 150
COC(=O)C1=CCC[C@@H]2[C@]13CC[C@H](C)[C@@]21C[C@H](c2ccoc2)O[C@H]1O[C@H]3O | ≥ 10 | ≥ 10 | > 150 | > 150 | > 150 | > 150 | > 150 | > 150 | > 150 | > 150 | > 150 | > 150 | > 150
C=C1C[C@H](OC(C)=O)[C@]23C(C(=O)OC)=CCC[C@H]2[C@]12C[C@H](c1ccoc1)O[C@H]2O[C@@H]3O | ≥ 10 | ≥ 10 | > 150 | > 150 | > 150 | > 150 | > 150 | > 150 | > 150 | > 150 | > 150 | > 150 | > 150
C=C1C[C@H](OC(C)=O)[C@]23C(C(=O)OC)=CCC[C@H]2[C@]12C[C@H](c1ccoc1)O[C@H]2O[C@H]3O | ≥ 10 | ≥ 10 | > 150 | > 150 | > 150 | > 150 | > 150 | > 150 | > 150 | > 150 | > 150 | > 150 | > 150
C=C1CC[C@H]2[C@](C)(CO)[C@H](O)CC[C@]2(C)[C@H]1C/C=C(\C)C=O | ≥ 10 | ≥ 10 | > 150 | > 150 | > 150 | > 150 | > 150 | > 150 | > 150 | > 150 | > 150 | > 150 | > 150
CC1=CCC[C@@H]2[C@@](C)(CCC3=CCOC3)[C@H](C)CC[C@@]12C (relative stereo) | ≥ 10 | ≥ 10 | 43.4 (≈ 12.5 µg/mL) | 43.4 (≈ 12.5 µg/mL) | 43.4 (≈ 12.5 µg/mL) | 43.4 (≈ 12.5 µg/mL) | – | – | – | – | – | – | –
C[C@@H]1C(=O)CC[C@H]2[C@@]1(C)CC[C@H]1C(=O)O[C@H](c3ccoc3)C[C@]21C (relative stereo) | ≥ 10 | ≥ 10 | > 150 | > 150 | > 150 | > 150 | > 150 | > 150 | > 150 | > 150 | > 150 | > 150 | > 150
C=C1[C@H](O)CC[C@@H]2[C@@]3(C)C[C@@H](c4ccoc4)OC(=O)[C@@H]3CC[C@@]12C (relative stereo) | ≥ 10 | ≥ 10 | > 150 | > 150 | > 150 | > 150 | > 150 | > 150 | > 150 | > 150 | > 150 | > 150 | > 150
C=C1CC[C@]23C(C(=O)OC)=CCC[C@H]2[C@]12C[C@H](c1ccoc1)O[C@H]2O[C@H]3O (relative stereo) | ≥ 10 | ≥ 10 | > 150 | > 150 | > 150 | > 150 | > 150 | > 150 | > 150 | > 150 | > 150 | > 150 | > 150
C=C1C[C@@H]2OC(=O)C3=CCC[C@H]4[C@]15C[C@H](c1ccoc1)O[C@H]5OC(=O)[C@]324 (relative stereo) | 9.42 | 7.45 | > 150 | > 150 | > 150 | > 150 | > 150 | > 150 | > 150 | > 150 | > 150 | > 150 | > 150
C=C1CC[C@]23C(C(=O)OC)=CCC[C@H]2[C@]12C[C@H](c1ccoc1)O[C@H]2O[C@@H]3O (relative stereo) | ≥ 10 | ≥ 10 | > 150 | > 150 | > 150 | > 150 | > 150 | > 150 | > 150 | > 150 | > 150 | > 150 | > 150
